Series [1] concerns the target Isocitrate dehydrogenase [NADP] cytoplasmic (Homo sapiens, UniProt O75874, R132H). The series is described as follows: Inhibition of IDH1 R132H mutant (unknown origin) assessed as reduction in NADPH consumption using alpha-KG as substrate incubated for 5 mins by diaphorase/resazurin-coupled system.
Series [2] deals with Isocitrate dehydrogenase [NADP] cytoplasmic (Homo sapiens), O75874 [R132H]. The series is described as follows: Inhibition of IDH1 R132H mutant (unknown origin) assessed as reduction in NADPH consumption using alpha-KG as substrate at 38 uM incubated for 5 mins by diaphorase/resazurin-coupled system relative to control. On the technique in general: Alamar Blue is a resazurin reagent that responds to reducing activity.
Sequence of Isocitrate dehydrogenase [NADP] cytoplasmic (Homo sapiens), O75874 [R132H] (O75874 whole entry R132H): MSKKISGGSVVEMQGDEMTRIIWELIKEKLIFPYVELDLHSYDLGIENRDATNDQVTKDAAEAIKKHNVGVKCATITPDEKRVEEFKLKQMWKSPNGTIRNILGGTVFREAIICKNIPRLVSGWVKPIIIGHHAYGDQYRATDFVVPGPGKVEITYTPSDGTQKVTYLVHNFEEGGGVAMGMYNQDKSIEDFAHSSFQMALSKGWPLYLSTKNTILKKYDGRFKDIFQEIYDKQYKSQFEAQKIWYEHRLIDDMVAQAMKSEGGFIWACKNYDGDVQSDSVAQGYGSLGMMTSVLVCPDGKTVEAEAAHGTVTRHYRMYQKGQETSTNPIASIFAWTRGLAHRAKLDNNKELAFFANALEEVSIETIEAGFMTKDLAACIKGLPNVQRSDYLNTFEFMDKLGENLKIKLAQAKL

Series [3] concerns the target Isocitrate dehydrogenase [NADP] cytoplasmic (Homo sapiens, UniProt O75874, R132C). Kind of series: Inhibition of IDH1 R132C mutant (unknown origin) assessed as reduction in NADPH consumption using alpha-KG as substrate incubated for 5 mins by diaphorase/resazurin-coupled system.
For series [4], the system named is Isocitrate dehydrogenase [NADP] cytoplasmic (Homo sapiens), O75874 [R132C]. The series is described as follows: Inhibition of IDH1 R132C mutant (unknown origin) assessed as reduction in NADPH consumption using alpha-KG as substrate at 38 uM incubated for 5 mins by diaphorase/resazurin-coupled system relative to control.
Sequence of Isocitrate dehydrogenase [NADP] cytoplasmic (Homo sapiens), O75874 [R132C] (O75874 whole entry R132C): as the sequence (O75874 whole entry R132H) above, with H132C counted along it
The nature of series [5]: Metabolic stability in rat liver microsomes assessed as half life incubated for 15 mins by high resolution LC/MS analysis. To be noted: 0.25 h. The series is classed as ADME, Microsome. The procedure, abridged:
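Rat liver microsomes (0.5 mg/mL protein) with 1.0 μM compound and NADPH regenerating system in 100 mM phosphate pH 7.4, 15 min at 37 °C. Quenched with acetonitrile containing albendazole internal standard. Percent remaining measured by high-resolution LC/MS.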
In general terms: Microsomes from liver hold many membrane-bound enzymes, among them those of drug oxidation.

Series [6] can be described thus: Permeability of compound at pH 7.4 by PAMPA assay. The series is classed as ADME. Conditions: for Papp: read-out: permeability. In short, it runs like this: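 Stirring double-sink PAMPA using a lipid/dodecane membrane tuned for GI passive permeability, pH 7.4 on donor and acceptor sides. Compound at 0.05 mM (0.5% DMSO), 30 min permeation at room temperature with donor stirring. Donor and acceptor concentrations read by UV plate reader.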

The nature of series [7]: Kinetic solubility of the compound in pH 7.4 phosphate buffer measured after 6 hrs by UV spectroscopy. The series is classed as physicochemical. Conditions: read-out: Kinetic_solubility.
The subject of series [8] is Isocitrate dehydrogenase [NADP] cytoplasmic (Homo sapiens), O75874 [R132H]. Kind of series: Inhibition of IDH1 R132H mutant (unknown origin) expressed in human U87 cells assessed as R-2-hydroxyglutarate production at 100 nM after 48 hrs by LC-MS analysis. The series is classed as cell-based. Also on record: scale not given: the % may be the effect or the level left. The procedure, abridged:
(§1)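 U87-R132H cells (8000/well, DMEM high glucose, 10% FBS) were seeded, cultured overnight at 37 °C and 5% CO2, then given compound or DMSO. After 48 h, 2-HG secreted into the medium was measured by RapidFire LC-MS. Cell viability was checked by CellTiter-Glo.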

Series [9] shares this test system. Kind of series: Inhibition of IDH1 R132H mutant (unknown origin) expressed in human U87 cells assessed as R-2-hydroxyglutarate production at 500 nM after 48 hrs by LC-MS analysis. Also on record: scale not given: the % may be the effect or the level left. The series is classed as cell-based. In short, it runs like this: as §1
Series [10] in a line: Tmax in CD1 mouse brain at 30 mg/kg, po measured up to 24 hrs by LC-MS/MS analysis. Type of series: ADME, organism-based. The procedure, abridged: (§2)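 Fed male CD1 mice (6–8 weeks, ~25–30 g) given a single 30 mpk oral dose as a 3 mg/mL solution in 20% PEG300, 40% Solutol solution (30% w/w in water), 40% DI water. Plasma (heparin-Na, heart puncture) and whole brain taken from N=3 mice per time point, 15 min to 24 h. LC/MS/MS quantitation gave Tmax, Cmax and AUC.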

The nature of series [11]: Cmax in CD1 mouse brain at 30 mg/kg, po measured up to 24 hrs by LC-MS/MS analysis. The series is classed as ADME, organism-based. The arrangement: route oral, dose 30 mg/kg, time <=24. The procedure, abridged:
as §2

The nature of series [12]: AUClast in CD1 mouse brain at 30 mg/kg, po measured up to 24 hrs by LC-MS/MS analysis. The series is classed as ADME, organism-based. Conditions: in vivo. The procedure, abridged:
as §2

Series [13] is described as follows: Ratio of AUClast in plasma to brain in CD1 mouse at 30 mg/kg, po measured up to 24 hrs by LC-MS/MS analysis. To be noted: in vivo. The series is classed as ADME, organism-based. The procedure, abridged: as §2
The nature of series [14]: Ratio of Cmax in plasma to brain in CD1 mouse at 30 mg/kg, po measured up to 24 hrs by LC-MS/MS analysis. The series is classed as ADME, organism-based. Conditions: in vivo. The procedure, abridged: as §2
Series [15] in a line: Tmax in CD1 mouse plasma at 30 mg/kg, po measured up to 24 hrs by LC-MS/MS analysis. Type of series: ADME, organism-based. The procedure, abridged:
as §2

The nature of series [16]: Cmax in CD1 mouse plasma at 30 mg/kg, po measured up to 24 hrs by LC-MS/MS analysis. The series is classed as ADME, organism-based. The arrangement: route oral, dose 30 mg/kg, time <=24. In short, it runs like this:
as §2

The nature of series [17]: AUClast in CD1 mouse plasma at 30 mg/kg, po measured up to 24 hrs by LC-MS/MS analysis. Type of series: ADME, organism-based. The arrangement: route oral, dose 30 mg/kg, time <=24. In short, it runs like this: as §2
Series [18] is described as follows: Drug level in human U87MG cells expressing IDH1 R132H mutation transfected in NCr mouse plasma at 30 mg/kg, po measured after 24 hrs by LC-MS/MS analysis. To be noted: read-out: Drug uptake. The series is classed as ADME, organism-based, U-87MG ATCC. In short, it runs like this: (§3)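 Mice bearing subcutaneous U87MG glioblastoma cells carrying IDH1 R132H (1 x 10^7 cells/mouse) were staged at ~200 mg and randomized. Each received a single oral 30 mg/kg dose; vehicle was 10% NMP, 40% PEG300, 25% [30% Solutol in water], 25% DI water. K2EDTA blood and tumors were taken under isoflurane from 4 mice per group at 1–48 h. Drug was quantified by validated LC-MS/MS.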

Series [19] is described as follows: Drug level in human U87MG cells expressing IDH1 R132H mutation transfected in NCr mouse plasma at 30 mg/kg, po measured after 36 hrs by LC-MS/MS analysis. The series is classed as ADME, organism-based, U-87MG ATCC. To be noted: read-out: Drug uptake. The procedure, abridged: as §3
Series [20] can be described thus: Drug level in human U87MG cells expressing IDH1 R132H mutation transfected in NCr mouse plasma at 30 mg/kg, po measured after 48 hrs by LC-MS/MS analysis. The series is classed as ADME, organism-based, U-87MG ATCC. Conditions: read-out: Drug uptake. In short, it runs like this: as §3

Structures are written as SMILES. ≈ marks a conversion by molar mass, not a printed value. Where “and” joins values, the source holds several entries; their conditions need not be identical. Identical values can stand only once. Bounds are passed on as bounds.

Sequence of Isocitrate dehydrogenase [NADP] cytoplasmic (Homo sapiens, UniProt O75874, R132C) (O75874 2-414 R132C limits assumed): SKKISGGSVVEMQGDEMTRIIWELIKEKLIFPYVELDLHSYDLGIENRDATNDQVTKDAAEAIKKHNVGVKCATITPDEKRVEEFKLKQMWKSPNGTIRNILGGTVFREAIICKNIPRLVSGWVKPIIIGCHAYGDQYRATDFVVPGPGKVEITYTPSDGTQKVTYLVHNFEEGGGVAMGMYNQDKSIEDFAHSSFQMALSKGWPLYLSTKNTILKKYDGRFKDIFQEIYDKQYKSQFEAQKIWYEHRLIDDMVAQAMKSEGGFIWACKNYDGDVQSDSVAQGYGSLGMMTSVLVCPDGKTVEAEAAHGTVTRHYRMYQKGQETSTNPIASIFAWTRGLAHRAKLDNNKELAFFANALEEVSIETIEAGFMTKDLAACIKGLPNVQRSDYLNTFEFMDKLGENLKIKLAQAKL
Sequence of Isocitrate dehydrogenase [NADP] cytoplasmic (Homo sapiens, UniProt O75874, R132H) (O75874 2-414 R132H limits assumed): as the sequence (O75874 2-414 R132C limits assumed) above, with C131H counted along it

Broadly, the IC50 is the concentration that gives 50% inhibition. As a reminder, the inhibition is the change of the read-out against control, counted positive when it falls. For `CCc1cccc(CC)c1-n1c(C=C(C)C)c(C(=O)N2CCNCC2)cc(-c2nc(-c3ccc(Cl)cc3)cs2)c1=O`, the half-inhibitory concentration (IC50) was determined as 44 nM in [1] and 58 nM in series [3]. For the same compound, the inhibition in [2] amounted to 101%; in series [4] it was 97%. Also, the t1/2 in [5] is recorded as 14 min. Further, the Papp in series [6] was determined as 225 ×10⁻⁶ cm/s. Further, in series [7], the solubility kinetic at 6 h was under 1 µg/mL. The Activity turned out to be 13% in series [8] and 16% in [9].
Regarding `CCc1ccc(OC)cc1-n1c(C=C(C)C)c(C(=O)N2CCNCC2)cc(-c2nc(-c3ccc(Cl)cc3)cs2)c1=O`, the half-maximal inhibitory concentration (IC50) was found to be 114 nM in series [1] and 75 nM in [3]. In addition, the t1/2 in [5] is over 30 min. Besides, the Papp in series [6] turned out to be 549 ×10⁻⁶ cm/s. Also, the solubility kinetic at 6 h in series [7] is under 1 µg/mL. Also, the Activity in series [8] came to 40%; in series [9] it was 19%.
In the case of `CCc1cccc(CC)c1-n1c(C=C(C)C)c(C(=O)N2C[C@H]3CC[C@@H](C2)N3)cc(-c2nc(-c3ccc(Cl)cc3)cs2)c1=O`, the IC50 in series [1] stood at 94 nM; in series [3] it was 60 nM. In series [5], the t1/2 is over 30 min. Also, in series [6], the Papp was determined as 89 ×10⁻⁶ cm/s. In addition, the solubility kinetic at 6 h in series [7] is under 1 µg/mL. Besides, the results for the Activity in series [8] and in [9] were 11% and 10%, respectively.
Regarding `CCc1cccc(CC)c1-n1c(CC(C)C)c(C(=O)N2CCNCC2)cc(-c2nc(-c3ccc(Cl)cc3)cs2)c1=O`, the results for the half-maximal inhibitory concentration (IC50) in series [1] and in series [3] were 110 nM and 120 nM, respectively. Further, the inhibition in series [2] stood at 98%; in series [4] it was 83%. Further, the t1/2 in series [5] stood at 17 min. Moreover, the Papp in series [6] came out at 16 ×10⁻⁶ cm/s. The solubility kinetic at 6 h in series [7] is under 1 µg/mL. Besides, the Activity came out at 33% in [8] and 12% in series [9].
For the compound `CCc1cccc(CC)c1-n1c(C=C(C)C)c(C(=O)N2CCNC3(CC3)C2)cc(-c2nc(-c3ccc(Cl)cc3)cs2)c1=O`, the IC50 in series [1] turned out to be 78 nM; in series [3] it was 48 nM. Besides, in series [5], the t1/2 came out at 12 min. For the same compound, the Papp in [6] is 48 ×10⁻⁶ cm/s. The solubility kinetic at 6 h in series [7] is under 1 µg/mL. The Activity in series [8] is 17%; in series [9] it was 14%.
`CCc1cccc(CC)c1-n1c(C=C(C)C)c(C(=O)N2CCNC(=O)C2)cc(-c2nc(-c3ccc(Cl)cc3)cs2)c1=O`: the values for the 50% inhibitory concentration (IC50) in series [1] and in series [3] were 35 nM and 39 nM, respectively. Also, the t1/2 in series [5] was 2 min. In addition, the Papp in series [6] was 275 ×10⁻⁶ cm/s. In [7], the solubility kinetic at 6 h was under 1 µg/mL. The Activity in series [8] was 23%; in series [9], 13%.
By Tmax is commonly meant the time at which the peak concentration occurs. Broadly, the Cmax is the peak of the concentration-time curve. By AUC(0-t) is commonly meant the area under the concentration-time curve up to a stated or last time point. Regarding `CCc1ccc(Cl)cc1-n1c(C=C(C)C)c(C(=O)N2CCNCC2)cc(-c2nc(-c3ccc(Cl)cc3)cs2)c1=O`, the t1/2 in series [5] is listed as over 30 min. Also, the permeability in series [6] was 255 10^-6 cm/s and 434 10^-6 cm/s. In addition, the solubility kinetic at 6 h in [7] was under 1 µg/mL. In addition, the figures for the Activity in [8] and in series [9] were 5.9% and 4.1%, respectively. Besides, the Tmax in [10] was determined as 360 min; in series [15], 240 min. Besides, the peak concentration (Cmax) in [11] was 595 ng/g; in [16], 2010 ng/mL. Also, the AUClast in series [12] came to 7000 ng·h/g. The “Ratio AUC” value in series [13] was 3.52. Further, in series [14], the Ratio was 3.68. The same compound yielded an AUC(0-t) at 24 h in [17] of 24400 ng·h/mL. Further, the concentration at 24 h in series [18] amounted to 9.5 µM. Also, the concentration at 36 h in [19] is 7.2 µM. Besides, the concentration at 48 h in series [20] is 6.8 µM.
For the compound `CCc1cccc(CC)c1-n1c(C=C(C)C)c(C(=O)N2CCNC(C(=O)O)C2)cc(-c2nc(-c3ccc(Cl)cc3)cs2)c1=O` (centres undefined), the figures for the IC50 in series [1] and in [3] were 55 nM and 64 nM, respectively. Further, in series [5], the t1/2 is listed as 23 min. For the same compound, in series [6], the Papp is under 1 ×10⁻⁶ cm/s. In series [7], the solubility kinetic at 6 h turned out to be 16 µg/mL (≈ 25.3 µM). Besides, the Activity in [8] was found to be 29%; in series [9], 10%.

For the origin of these results see ChEMBL document CHEMBL4811250, “Discovery and Optimization of 2H-1λ2-Pyridin-2-one Inhibitors of Mutant Isocitrate Dehydrogenase 1 for the Treatment of Cancer” (J Med Chem, 2021).
